# Measurements reported in paper PMC4079331 (Journal of Medicinal Chemistry, 2014).
# pEC50: −log10 of the molar value.
# Tests used:
# CLL patient cells = assay: In vitro activity against CLL patient cells, summary statements over cell lines; type: cell-based, human; conditions: for in vitro activity against CLL patient cells: result in words
# Procedure, shortened: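 Primary CLL cells from consented patients, cultured in RPMI with 10% FBS and test compound at designated concentrations for 48 h (37 °C, 5% CO2). Viability is the DiOC6+/PI− fraction relative to untreated or vehicle control. EC50 and SE come from dose–response curves.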
# [1] = Nonspecific protein binding, from recovery out of plasma and serum; type: in vitro ADME; conditions: result in words
# Procedure, shortened: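 Test compound at 50 μM final (1% DMSO) in pooled female BALB/c mouse plasma or serum, or in human AB serum, incubated at 37 °C with gentle agitation. Aliquots taken at 0, 0.5, 1, 2, 8, 18 and 24 h were precipitated with CH3CN and centrifuged at 3000g for 10 min; supernatants were quantified by LCMS. Run in triplicate.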
# [2] = Phase I metabolism in mouse microsomes; type: in vitro ADME; conditions: 1 h incubation, 100 μM, NADPH
# Procedure, shortened: (§1)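 Mouse or human microsomes (5 mg/mL protein final) in 0.1 M sodium phosphate pH 7.4 with 100 μM test compound (DMSO <1%), preincubated 5 min at 37 °C. Started with 1 mM NADPH and run 60 min at 37 °C. Stopped with MeOH and centrifuged; supernatant analysed by LCMS. Controls: zero time, no NADPH, boiled microsomes, and 7-ethoxycoumarin as CYP substrate.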
# [3] = Phase I metabolism in human microsomes; type: in vitro ADME; conditions: 1 h incubation, 100 μM, NADPH
# Procedure, shortened: as §1
# [4] = Phase II glucuronidation in mouse S9 fractions; type: in vitro ADME
# [5] = Phase II glucuronidation in human S9 fractions; type: in vitro ADME
# [6] = test system: KB nasopharyngeal tumor cells; conditions: in vitro cultured cells; from the literature, reference not given; cited from earlier work
# CLL = conditions: read-out: EC50 against CLL; p53-independent activity; cited from earlier work
# [7] = Stability in mouse plasma; type: in vitro ADME; conditions: female, BALB/c, mouse plasma (pooled)
# Procedure, shortened: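 Test compound at 50 μM final (1% DMSO) in pooled plasma from female BALB/c mice or human AB serum. Incubated at 37 °C with gentle agitation. Samples taken at 0, 0.5, 1, 2, 8, 18 and 24 h. Proteins precipitated with CH3CN, vortexed and centrifuged (3000g, 10 min, room temperature); supernatant analysed by LCMS. Run in triplicate.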
# [8] = test system: CLL2 (CLL patient cell line); assay: In vitro cytotoxicity against primary CLL patient cells CLL2; type: cell-based, human; conditions: for pEC50: read-out: antitumor EC50 CLL2, Table 3, SE ±0.01 μM
# [9] = test system: JVM-2 (ATCC leukemia cell line); assay: In vitro cytotoxicity against JVM-2; type: cell-based; conditions: read-out: antitumor EC50 JVM-2; Table 3; SE ±0.01 μM
# [10] = test system: CLL1 (CLL patient cell line); assay: In vitro cytotoxicity against primary CLL patient cells CLL1; type: cell-based, human; conditions: read-out: antitumor EC50 CLL1; Table 3; SE ±0.01 μM
# HeLa cell line = assay: HeLa cell viability by the MTT method; type: cell-based; conditions: read-out: antitumor EC50 HeLa; Table 3; SE ±0.01 μM
compound,measurement,setting,value
"CN1C(=O)N[C@H]2[C@@H]3NC(=O)c4ccc(Br)n4[C@@H]3C[C@]21O [1a, (−)-Agelastatin A]",pEC50,"CLL patient cells; read-out: EC50, CLL activity, range over the cell lines tested",6.51 to 6.96
same,nonspecific protein binding,[1],relatively low
same,"metabolism by cytochrome P450 enzymes, recovery from supernatant (LCMS)",[2],quantitative recovery
same,"metabolism by cytochrome P450 enzymes, recovery from supernatant (LCMS)",[3],quantitative recovery
same,formation of glucuronides,[4],No formation of glucoronides was detected
same,formation of glucuronides,[5],No formation of glucoronides was detected
same,"IC50, growth of KB nasopharyngeal tumor cells",[6],0.5–1 μg mL^–1
same,pEC50,CLL,7.00 to 7.22
"CN1C(=O)N[C@H]2[C@@H]3NC(=O)c4ccc(Cl)n4[C@@H]3C[C@]21O [1d, 13-Debromo-13-chloro-agelastatin A]",in vitro activity against CLL patient cells,CLL patient cells,nanomolar
"CN1C(=O)N[C@H]2[C@@H]3NC(=O)c4cc(Cl)c(Cl)n4[C@@H]3C[C@]21O [1e, 13-Debromo-13,14-dichloro-agelastatin A]",in vitro activity against CLL patient cells,CLL patient cells,nanomolar
"CN1C(=O)N[C@H]2[C@@H]3NC(=O)c4ccc(I)n4[C@@H]3C[C@]21O [1g, 13-Debromo-13-iodo-agelastatin A]",in vitro activity against CLL patient cells,CLL patient cells,nanomolar
"CN1C(=O)N[C@H]2[C@@H]3NC(=O)c4ccc(C(F)(F)F)n4[C@@H]3C[C@]21O [1j, 13-Debromo-13-trifluoromethyl-agelastatin A]",in vitro activity against CLL patient cells,CLL patient cells,nanomolar
same,"recovery at 24 h, 50 μM",[7],65 to 90%
same,nonspecific protein binding,[1],relatively low
same,"metabolism by cytochrome P450 enzymes, recovery from supernatant (LCMS)",[2],quantitative recovery
same,"metabolism by cytochrome P450 enzymes, recovery from supernatant (LCMS)",[3],quantitative recovery
"CN1C(=O)N[C@H]2[C@@H]3NC(=O)c4ccc(C#N)n4[C@@H]3C[C@]21O [1n, 13-Debromo-13-cyano-agelastatin A]",in vitro activity against CLL patient cells,CLL patient cells,nanomolar
"CN1C(=O)N[C@H]2[C@@H]3NC(=O)c4cccn4[C@@H]3C[C@]21O [1p, 13-Debromo-agelastatin A]",loss of activity on removal of Br from C-13,[8]; compared with 1a,25 fold
same,"metabolism by cytochrome P450 enzymes, recovery from supernatant (LCMS)",[2],near quantitative recovery
same,"metabolism by cytochrome P450 enzymes, recovery from supernatant (LCMS)",[3],near quantitative recovery
"CCOc1ccc2ccc(=O)oc2c1 [7-ethoxycoumarin, reference compound]","metabolism by cytochrome P450 enzymes, recovery from supernatant (LCMS)",[2],metabolized
same,"metabolism by cytochrome P450 enzymes, recovery from supernatant (LCMS)",[3],metabolized
O-(2′-Methoxyethyl)-agelastatin A [4c],pEC50,[8],5.03
same,pEC50,[9],4.68
O-Methyl-agelastatin A [4b],pEC50,[10],3.06
same,pEC50,[8],4.54
same,pEC50,[9],3.37
same,pEC50,HeLa cell line,4.04
